These results are taken from ChEMBL document CHEMBL1153939, “Novel antagonists of serotonin-4 receptors: synthesis and biological evaluation of pyrrolothienopyrazines” (Bioorg Med Chem, 2009).

Each structure is given as a SMILES string. Active and inactive are the calls of the source.

As usually defined, the inhibition is the percentage by which the read-out fell short of the control. A word on the IC50: it is the concentration that gives 50% inhibition.

Data set [1] deals with Mus musculus. Nature of the data set: Analgesic activity in NMRI mouse assessed as reaction time taken to lick fore paw at 0.01 to 1 mg/kg, ip by hot plate test. Type of data set: functional, organism-based. The essentials:
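Male NMRI mice (20–24 g), 10 per group, each pre-screened twice on a 55 °C plate (response required within 4–12 s). Compound given ip in saline (10 mL/kg) at 0.01, 0.1 and 1 mg/kg. Time to forepaw licking recorded 15 and 30 min post-injection; 30 s cutoff. ANOVA + Fisher PLSD.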

Data set [2] has as its target 5-hydroxytryptamine receptor 4 (Mus musculus) (UniProt P97288). Nature of the data set: Antagonist activity at mouse 5HT4a receptor expressed in african green monkey COS7 cells assessed as inhibition of 5HT-induced cAMP release relative to serotonin. The settings on record: COS-7. Details: scale not given: the % may be the effect or the level left. The class given is functional, cell-based. The essentials:
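Antagonist mode on the same transfected COS-7 cells expressing mouse 5-HT4(a). Cells labelled with [3H]adenine, then incubated with 0.75 mM IBMX, 0.1 µM forskolin and test agents for 5 min at 37 °C; stopped with ice-cold 5% TCA. cAMP read as [3H]ATP→[3H]cAMP conversion after Dowex/alumina chromatography. Mean of four independent experiments.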

The target of data set [3] is 5-hydroxytryptamine receptor 3A (Homo sapiens) (UniProt P46098). In words: Antagonist activity at 5HT3 receptor in hybrid NG108-15 cells assessed as inhibition of 5HT-induced current treated 1 min prior to agonist treatment by electrophysiology. Type of data set: functional, cell-based. In a few lines:
(§1)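 NG108-15 cells grown in DMEM-HG with 5% FBS and HAT, then differentiated on polylysine glass with 2% DMSO for 48 h followed by ≥24 h with 1 mM dibutyryl-cAMP. Whole-cell recording at −60 mV in HEPES saline, pH 7.3, with a CsCl/CsMeSO3 pipette solution. 5-HT 50 µM applied by gravity every 2.5 min.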

Data set [4] has as its target 5-hydroxytryptamine receptor 4 (Cavia porcellus) (UniProt O70528). In words: Displacement of [3H]GR-113808 from 5HT4 receptor in guinea pig striatum membrane at 1 uM. Type of data set: cell membranes. The essentials:
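Guinea pig membranes (15 µg protein/mL) incubated 30 min at 37 °C with 0.6 nM [3H]GR113808 in 50 mM HEPES, pH 7.4, with fixed test concentrations. Nonspecific binding defined with 10 µM serotonin.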
A general note: Loss of bound radioactivity is the signal in a displacement assay; it reports binding, not function.

For data set [5], the target named is Alpha-1A adrenergic receptor (Homo sapiens, UniProt P35348). Nature of the data set: Displacement of [3H]prazosin form human recombinant alpha1A adrenergic receptor.
The target of data set [6] is T1, 5-hydroxytryptamine receptor 3A (Homo sapiens, UniProt P46098).
T1 sequence (P46098 whole entry): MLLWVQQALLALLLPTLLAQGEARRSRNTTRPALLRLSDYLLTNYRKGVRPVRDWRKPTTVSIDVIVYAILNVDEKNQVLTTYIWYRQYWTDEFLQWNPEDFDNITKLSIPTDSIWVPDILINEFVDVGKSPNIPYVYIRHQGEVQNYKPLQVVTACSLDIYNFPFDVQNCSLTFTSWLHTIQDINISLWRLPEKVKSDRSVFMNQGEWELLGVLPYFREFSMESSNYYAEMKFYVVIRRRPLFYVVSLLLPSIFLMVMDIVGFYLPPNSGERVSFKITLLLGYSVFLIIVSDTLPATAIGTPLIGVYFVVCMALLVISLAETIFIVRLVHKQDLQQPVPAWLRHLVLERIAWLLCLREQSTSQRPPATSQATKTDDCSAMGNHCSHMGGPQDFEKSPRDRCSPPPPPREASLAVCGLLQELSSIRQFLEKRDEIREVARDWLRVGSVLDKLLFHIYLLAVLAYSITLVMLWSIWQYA
In words: Displacement of [3H]granisetron from human recombinant 5HT3 receptor.

The test system of data set [7] is Mus musculus. In words: Antinociceptive activity against acetic acid-induced writhing in NMRI mouse assessed as number of stretches at 0.1 mg/kg, ip by writhing test. The class given is functional. The settings on record: route intraperitoneal. In a few lines:
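Groups of 8 male NMRI mice (20–24 g). Compound or reference given ip in saline (10 mL/kg) 15 min before ip 0.6% aqueous acetic acid (10 mL/kg). Stretches (back arching, pelvic rotation, hind-limb extension) counted over 10 min, beginning 10 min after acid. ANOVA + Fisher PLSD versus control.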
In general terms: Writhing tests count abdominal constrictions after an irritant is injected.

Data set [8] relates to Mus musculus. Nature of the data set: Acute toxicity in NMRI mouse assessed as behavioral changes at subtoxic <1/4 dose of LD50, ip by CNS activity test. Type of data set: organism-based, Central nervous system. The settings on record: in vivo. In a few lines: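 Male NMRI mice (20–24 g) given ip drug in saline (10 mL/kg), groups of 4. Behavioural and neurological changes scored against controls by a standardized observation technique at 30 min, 3 h and 24 h post-dose. Approximate LD50 derived from deaths counted at 24 h.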

For data set [9], the system named is Mus musculus. In words: Inhibition of scopolamine-induced immediate working memory deficit in NMRI mouse at 0.3 to 3 mg/kg, ip by Y-maze test. Type of data set: functional, organism-based. In a few lines:
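Spontaneous alternation in male NMRI mice. Compound given ip in saline at 0.3, 1 and 3 mg/kg, 30 min before testing, alone or with scopolamine 1 mg/kg; four groups per dose (saline/saline, saline/scopolamine, compound/saline, compound/scopolamine). Alternation % = actual alternations / (total arm entries − 2) × 100.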

In data set [10] the target is Alpha-1B adrenergic receptor (Homo sapiens, UniProt P35368). Nature of the data set: Displacement of [3H]prazosin form human recombinant Alpha-1B adrenergic receptor.
Data set [11] deals with Alpha-2B adrenergic receptor (Homo sapiens, UniProt P18089). Nature of the data set: Displacement of [3H]RX821002 form human recombinant alpha2B adrenergic receptor.
Data set [12] deals with Alpha-1D adrenergic receptor (Homo sapiens, UniProt P25100). Nature of the data set: Displacement of [3H]prazosin form human recombinant Alpha-1D adrenergic receptor.
In data set [13] the target is Alpha-2C adrenergic receptor (Homo sapiens, UniProt P18825). In words: Displacement of [3H]RX821002 form human recombinant Alpha-2C adrenergic receptor.
Data set [14] has as its target 5-hydroxytryptamine receptor 4 (Mus musculus) (UniProt P97288). Nature of the data set: Agonist activity at mouse 5HT4a receptor expressed in african green monkey COS7 cells assessed as cAMP release relative to serotonin. Type of data set: functional, cell-based. The settings on record: COS-7. The essentials:
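Mouse 5-HT4(a) receptor transfected by electroporation into COS-7 cells (560 fmol/mg protein). Cells labelled 2 h at 37 °C with [3H]adenine, then exposed to increasing concentrations of test agent in 0.75 mM IBMX and 0.1 µM forskolin. cAMP measured as [3H]ATP→[3H]cAMP conversion after Dowex/alumina separation. Expressed as % of maximal 5-HT stimulation over basal. Mean of four independent experiments.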

In data set [15] the target is 5-hydroxytryptamine receptor 2B (Homo sapiens, UniProt P41595). In words: Displacement of [3H]mesulergine from human recombinant 5HT2B receptor.
For data set [16], the target named is Alpha-2A adrenergic receptor (Homo sapiens, UniProt P08913). In words: Displacement of [3H]RX821002 form human recombinant alpha2A adrenergic receptor.
The target of data set [17] is 5-hydroxytryptamine receptor 1B (Rattus norvegicus, UniProt P28564). In words: Displacement of [3H]5OH-tryptamine form 5HT1B receptor in rat cerebral cortex. Type of data set: tissue-based.
Data set [18] deals with T1, 5-hydroxytryptamine receptor 3A. Nature of the data set: Antagonist activity at 5HT3 receptor in hybrid NG108-15 cells assessed as inhibition of 5HT-induced current by electrophysiology. The class given is functional, cell-based. The essentials:
as §1

Sequence of 5-hydroxytryptamine receptor 4 (Mus musculus) (P97288 whole entry): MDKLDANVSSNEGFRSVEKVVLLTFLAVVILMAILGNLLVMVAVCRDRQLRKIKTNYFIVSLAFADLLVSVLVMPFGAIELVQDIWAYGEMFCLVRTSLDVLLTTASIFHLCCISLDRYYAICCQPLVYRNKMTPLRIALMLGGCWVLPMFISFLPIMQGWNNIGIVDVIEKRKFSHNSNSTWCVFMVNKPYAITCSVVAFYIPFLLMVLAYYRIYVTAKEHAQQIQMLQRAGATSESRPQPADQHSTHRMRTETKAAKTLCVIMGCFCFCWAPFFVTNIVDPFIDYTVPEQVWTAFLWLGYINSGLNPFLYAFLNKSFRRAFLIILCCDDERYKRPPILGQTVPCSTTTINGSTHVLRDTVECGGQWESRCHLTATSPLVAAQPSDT
Sequence of Alpha-2C adrenergic receptor (P18825 whole entry): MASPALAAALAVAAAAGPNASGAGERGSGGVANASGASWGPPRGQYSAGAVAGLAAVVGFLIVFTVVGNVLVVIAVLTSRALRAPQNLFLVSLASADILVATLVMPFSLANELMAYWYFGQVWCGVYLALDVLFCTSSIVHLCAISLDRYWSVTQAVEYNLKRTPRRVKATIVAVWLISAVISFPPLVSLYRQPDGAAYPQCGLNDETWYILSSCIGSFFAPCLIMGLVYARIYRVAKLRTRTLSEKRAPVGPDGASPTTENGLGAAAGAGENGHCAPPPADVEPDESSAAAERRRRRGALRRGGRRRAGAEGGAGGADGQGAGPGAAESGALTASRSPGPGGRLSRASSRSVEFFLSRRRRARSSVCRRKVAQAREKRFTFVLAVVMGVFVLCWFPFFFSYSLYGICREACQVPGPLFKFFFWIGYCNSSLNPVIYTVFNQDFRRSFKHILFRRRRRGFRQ
Sequence of Alpha-1A adrenergic receptor (P35348 whole entry): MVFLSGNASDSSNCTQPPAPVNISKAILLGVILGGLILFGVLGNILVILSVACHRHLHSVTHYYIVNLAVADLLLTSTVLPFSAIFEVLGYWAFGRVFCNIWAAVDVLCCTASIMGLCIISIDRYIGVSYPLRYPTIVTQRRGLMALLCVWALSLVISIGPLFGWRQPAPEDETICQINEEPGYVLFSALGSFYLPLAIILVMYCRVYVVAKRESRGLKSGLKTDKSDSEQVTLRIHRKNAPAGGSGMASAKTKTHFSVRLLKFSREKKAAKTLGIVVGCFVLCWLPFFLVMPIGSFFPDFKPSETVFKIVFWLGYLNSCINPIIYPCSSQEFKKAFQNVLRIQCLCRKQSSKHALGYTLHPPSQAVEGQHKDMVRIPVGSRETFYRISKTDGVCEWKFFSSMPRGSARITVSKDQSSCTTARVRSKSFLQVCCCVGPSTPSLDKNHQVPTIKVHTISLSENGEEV
Sequence of Alpha-2A adrenergic receptor (P08913 whole entry): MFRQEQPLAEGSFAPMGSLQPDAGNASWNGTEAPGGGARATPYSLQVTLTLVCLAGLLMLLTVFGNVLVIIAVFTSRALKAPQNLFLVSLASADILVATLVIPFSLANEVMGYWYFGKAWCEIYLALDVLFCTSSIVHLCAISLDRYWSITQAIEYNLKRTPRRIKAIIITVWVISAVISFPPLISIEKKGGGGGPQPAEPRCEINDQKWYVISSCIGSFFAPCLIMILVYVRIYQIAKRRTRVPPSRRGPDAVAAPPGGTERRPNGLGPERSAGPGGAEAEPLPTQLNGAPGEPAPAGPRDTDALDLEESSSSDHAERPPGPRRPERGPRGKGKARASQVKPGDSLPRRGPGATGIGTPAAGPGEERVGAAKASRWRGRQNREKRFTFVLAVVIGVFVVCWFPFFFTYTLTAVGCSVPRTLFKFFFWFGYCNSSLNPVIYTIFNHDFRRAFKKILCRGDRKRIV
Sequence of Alpha-1D adrenergic receptor (P25100 whole entry): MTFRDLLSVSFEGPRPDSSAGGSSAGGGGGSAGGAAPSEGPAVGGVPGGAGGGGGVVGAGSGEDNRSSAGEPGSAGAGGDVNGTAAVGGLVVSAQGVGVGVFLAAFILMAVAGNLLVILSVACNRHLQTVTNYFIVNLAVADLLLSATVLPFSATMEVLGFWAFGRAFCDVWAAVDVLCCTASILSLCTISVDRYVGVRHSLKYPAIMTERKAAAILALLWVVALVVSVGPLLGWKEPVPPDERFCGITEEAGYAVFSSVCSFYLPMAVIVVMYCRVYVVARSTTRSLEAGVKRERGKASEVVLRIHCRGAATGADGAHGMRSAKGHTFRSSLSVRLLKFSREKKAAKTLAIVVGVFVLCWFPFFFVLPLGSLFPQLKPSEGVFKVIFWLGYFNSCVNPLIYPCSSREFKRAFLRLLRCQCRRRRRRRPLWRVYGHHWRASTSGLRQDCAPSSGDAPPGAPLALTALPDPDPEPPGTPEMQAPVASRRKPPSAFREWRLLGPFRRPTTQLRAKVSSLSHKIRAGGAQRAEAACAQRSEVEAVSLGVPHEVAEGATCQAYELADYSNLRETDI
Sequence of 5-hydroxytryptamine receptor 4 (Cavia porcellus) (O70528 whole entry): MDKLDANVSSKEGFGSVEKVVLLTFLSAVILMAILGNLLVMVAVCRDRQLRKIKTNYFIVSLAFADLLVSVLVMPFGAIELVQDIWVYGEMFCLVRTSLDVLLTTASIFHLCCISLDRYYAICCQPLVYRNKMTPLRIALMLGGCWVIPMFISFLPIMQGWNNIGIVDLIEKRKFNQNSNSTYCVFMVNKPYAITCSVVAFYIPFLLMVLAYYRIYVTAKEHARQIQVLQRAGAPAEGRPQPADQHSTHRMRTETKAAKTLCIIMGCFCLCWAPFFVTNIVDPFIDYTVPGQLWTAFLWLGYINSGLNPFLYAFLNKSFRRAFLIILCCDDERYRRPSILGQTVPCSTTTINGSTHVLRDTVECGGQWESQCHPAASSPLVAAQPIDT
Sequence of 5-hydroxytryptamine receptor 1B (P28564 whole entry): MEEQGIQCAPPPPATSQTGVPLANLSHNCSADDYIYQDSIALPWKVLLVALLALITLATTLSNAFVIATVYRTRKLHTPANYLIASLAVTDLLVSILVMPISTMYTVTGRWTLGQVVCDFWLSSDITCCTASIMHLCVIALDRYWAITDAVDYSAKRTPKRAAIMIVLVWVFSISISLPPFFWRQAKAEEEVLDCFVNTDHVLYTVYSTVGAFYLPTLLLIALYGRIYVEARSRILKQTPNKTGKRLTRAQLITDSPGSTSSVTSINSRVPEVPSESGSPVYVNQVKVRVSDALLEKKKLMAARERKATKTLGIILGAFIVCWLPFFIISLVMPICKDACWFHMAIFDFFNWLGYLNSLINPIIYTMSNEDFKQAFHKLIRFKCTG
Sequence of 5-hydroxytryptamine receptor 2B (P41595 whole entry): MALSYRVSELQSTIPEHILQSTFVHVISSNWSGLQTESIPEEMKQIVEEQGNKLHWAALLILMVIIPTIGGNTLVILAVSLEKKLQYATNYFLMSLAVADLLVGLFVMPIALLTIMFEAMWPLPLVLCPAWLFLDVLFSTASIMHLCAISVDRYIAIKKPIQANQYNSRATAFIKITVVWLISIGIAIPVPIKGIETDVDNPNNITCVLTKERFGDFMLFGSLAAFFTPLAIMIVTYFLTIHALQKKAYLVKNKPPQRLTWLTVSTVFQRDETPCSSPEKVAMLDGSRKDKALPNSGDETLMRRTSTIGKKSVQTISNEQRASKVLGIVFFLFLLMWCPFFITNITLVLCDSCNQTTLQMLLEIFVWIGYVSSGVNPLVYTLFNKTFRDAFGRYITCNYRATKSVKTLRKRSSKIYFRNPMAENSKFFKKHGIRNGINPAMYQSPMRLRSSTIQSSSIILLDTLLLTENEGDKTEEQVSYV
Sequence of Alpha-1B adrenergic receptor (P35368 whole entry): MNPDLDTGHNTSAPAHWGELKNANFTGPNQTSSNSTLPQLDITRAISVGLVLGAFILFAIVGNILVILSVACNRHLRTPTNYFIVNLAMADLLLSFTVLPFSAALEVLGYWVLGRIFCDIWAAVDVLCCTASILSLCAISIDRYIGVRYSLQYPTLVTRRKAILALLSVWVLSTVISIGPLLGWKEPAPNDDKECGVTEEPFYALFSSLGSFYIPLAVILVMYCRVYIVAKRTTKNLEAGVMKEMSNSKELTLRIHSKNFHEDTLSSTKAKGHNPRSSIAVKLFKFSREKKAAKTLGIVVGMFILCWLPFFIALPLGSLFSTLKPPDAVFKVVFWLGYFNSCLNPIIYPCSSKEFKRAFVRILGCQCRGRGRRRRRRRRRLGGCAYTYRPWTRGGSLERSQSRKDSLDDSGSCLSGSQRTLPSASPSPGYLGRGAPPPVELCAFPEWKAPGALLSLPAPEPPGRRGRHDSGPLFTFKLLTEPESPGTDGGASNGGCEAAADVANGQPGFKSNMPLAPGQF
Sequence of Alpha-2B adrenergic receptor (P18089 whole entry): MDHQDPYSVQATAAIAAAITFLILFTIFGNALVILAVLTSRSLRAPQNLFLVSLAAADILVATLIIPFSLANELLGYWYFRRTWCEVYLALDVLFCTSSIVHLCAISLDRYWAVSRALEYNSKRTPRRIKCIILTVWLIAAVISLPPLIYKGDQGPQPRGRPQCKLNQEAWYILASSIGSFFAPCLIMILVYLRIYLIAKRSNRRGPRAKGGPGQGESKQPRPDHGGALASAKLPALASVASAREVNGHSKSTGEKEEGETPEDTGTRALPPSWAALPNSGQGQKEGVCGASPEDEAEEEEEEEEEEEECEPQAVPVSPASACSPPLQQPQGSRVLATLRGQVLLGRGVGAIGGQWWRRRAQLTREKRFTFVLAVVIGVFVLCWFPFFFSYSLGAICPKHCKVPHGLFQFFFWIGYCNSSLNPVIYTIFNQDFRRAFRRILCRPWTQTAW

For `CCCN1CCC(COc2nc3scc(C)c3n3cccc23)CC1`, the result in data set [1], in [3] and in [9] was inactive. The Activity in data set [2] was 80%; in data set [7], 12.5; in data set [8], “Toxic”; in data set [14], 20%. In [4], this compound registered an inhibition of 100%. In addition, the IC50 in [5] was 74.1 nM; in [6] it was 6.92 nM; in [10], 145 nM; in data set [11], 955 nM; in data set [12], 204 nM; in data set [13], 741 nM. Also, the IC50 in [15] is 282 nM; in data set [16] it was 891 nM; in data set [17], more than 10000 nM; in data set [18], 385 nM.
